# Results: ChEMBL document CHEMBL4002619, “Targeting Type 2 Diabetes with C-Glucosyl Dihydrochalcones as Selective Sodium Glucose Co-Transporter 2 (SGLT2) Inhibitors: Synthesis and Biological Evaluation” (J Med Chem, 2017)
# Active and inactive are the calls of the source. The calls are words filed in the database; no cut-off is given here.
# How the values were obtained:
# Format in all cases: cell-based
# [1] = Inhibition of GLUT in HEK293 cells assessed as reduction in 2-deoxyglucose uptake at 100 uM pretreated for 10 mins followed by 2-deoxyglucose addition in presence of choline buffer measured after 1 hr by resazurin dye based fluorescence assay; details: human
# Method in brief: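 SGLT1 and SGLT2 stable HEK293 lines (G418-selected) assayed in sodium-free buffer, NaCl replaced by choline chloride; compounds at 100 µM; phlorizin and cytochalasin B as controls. 2-deoxyglucose 1 mM, 1 h at 37 °C; lysis in 0.1 M NaOH, 80-85 °C 40 min, neutralised; G6PDH/NADP+/diaphorase/resazurin cycling 15-20 h at 37 °C; resorufin fluorescence ex 560/em 590 nm.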
# [2] = system: HEK293; assay: Cytotoxicity in HEK293 cells assessed as cell viability at 100 uM measured after 20 to 24 hrs by Cell-Titer Blue fluorescence assay; details: human, hek293, 100 µM
# Method in brief: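 HEK293 cells (DMEM, 10% FBS, 37 °C, 5% CO2) seeded 2.0 × 10^4 cells/well 24 h before; compound at 100 µM in triplicate, 20-24 h at 37 °C; CellTiter-Blue 4 h at 37 °C; fluorescence ex 560/em 590 nm; viability as treated/untreated fluorescence ratio, %. DMSO-treated wells run alongside. Mean ± SD of three independent experiments.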
# [3] = biological target: T1, Sodium/glucose cotransporter 2 (Homo sapiens, UniProt P31639); assay: Inhibition of human SGLT2 expressed in HEK293 cells assessed as reduction in 2-deoxyglucose uptake pretreated for 10 mins followed by 2-deoxyglucose addition in presence of sodium buffer measured after 1 hr by resazurin dye based fluorescence assay
# T1 sequence (P31639 whole entry): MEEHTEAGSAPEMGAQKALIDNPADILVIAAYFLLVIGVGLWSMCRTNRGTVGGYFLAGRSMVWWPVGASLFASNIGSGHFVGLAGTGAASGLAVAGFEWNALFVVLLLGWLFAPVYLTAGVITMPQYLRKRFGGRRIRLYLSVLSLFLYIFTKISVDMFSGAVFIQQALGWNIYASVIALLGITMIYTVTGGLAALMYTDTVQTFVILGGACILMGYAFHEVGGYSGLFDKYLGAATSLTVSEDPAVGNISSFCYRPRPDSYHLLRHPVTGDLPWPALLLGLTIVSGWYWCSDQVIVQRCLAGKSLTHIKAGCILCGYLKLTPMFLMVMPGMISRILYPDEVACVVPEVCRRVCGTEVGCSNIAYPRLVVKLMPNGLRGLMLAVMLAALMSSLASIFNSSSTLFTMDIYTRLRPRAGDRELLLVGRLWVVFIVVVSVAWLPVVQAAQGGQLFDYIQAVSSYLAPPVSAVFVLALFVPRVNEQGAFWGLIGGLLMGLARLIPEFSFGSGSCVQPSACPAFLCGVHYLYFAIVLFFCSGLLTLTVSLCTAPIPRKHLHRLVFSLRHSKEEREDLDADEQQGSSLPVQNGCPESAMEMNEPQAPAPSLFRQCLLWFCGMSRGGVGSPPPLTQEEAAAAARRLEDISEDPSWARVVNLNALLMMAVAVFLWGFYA
# [4] = biological target: T2, Sodium/glucose cotransporter 2 (Homo sapiens) (UniProt P31639); assay: Inhibition of human SGLT2 expressed in HEK293 cells assessed as reduction in 2-deoxyglucose uptake at 100 uM pretreated for 10 mins followed by 2-deoxyglucose addition in presence of sodium buffer measured after 1 hr by resazurin dye based fluorescence assay
# T2 sequence (whole entry): T1 sequence (P31639 whole entry)
# Method in brief: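 Stably transfected HEK293 expressing human SGLT2 (pCMV6-Neo, G418-selected), 2.0 × 10^4 cells/well, 24 h; 1 h preincubation in KRPH buffer at 37 °C; compound 100 µM; 2-deoxyglucose 1 mM, 1 h at 37 °C; NaOH lysis at 80-85 °C, neutralised; enzymatic cycling (G6PDH, NADP+, diaphorase, 10 µM resazurin, pH 8.2) 15-20 h; fluorescence ex 560/em 590 nm. Mean ± SD, three independent experiments.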
# [5] = biological target: T3, Sodium/glucose cotransporter 1 (Homo sapiens, UniProt P13866); assay: Inhibition of human SGLT1 expressed in HEK293 cells assessed as reduction in 2-deoxyglucose uptake at 100 uM pretreated for 10 mins followed by 2-deoxyglucose addition in presence of sodium buffer measured after 1 hr by resazurin dye based fluorescence assay; details: hek293, 1 h
# T3 sequence (P13866 whole entry): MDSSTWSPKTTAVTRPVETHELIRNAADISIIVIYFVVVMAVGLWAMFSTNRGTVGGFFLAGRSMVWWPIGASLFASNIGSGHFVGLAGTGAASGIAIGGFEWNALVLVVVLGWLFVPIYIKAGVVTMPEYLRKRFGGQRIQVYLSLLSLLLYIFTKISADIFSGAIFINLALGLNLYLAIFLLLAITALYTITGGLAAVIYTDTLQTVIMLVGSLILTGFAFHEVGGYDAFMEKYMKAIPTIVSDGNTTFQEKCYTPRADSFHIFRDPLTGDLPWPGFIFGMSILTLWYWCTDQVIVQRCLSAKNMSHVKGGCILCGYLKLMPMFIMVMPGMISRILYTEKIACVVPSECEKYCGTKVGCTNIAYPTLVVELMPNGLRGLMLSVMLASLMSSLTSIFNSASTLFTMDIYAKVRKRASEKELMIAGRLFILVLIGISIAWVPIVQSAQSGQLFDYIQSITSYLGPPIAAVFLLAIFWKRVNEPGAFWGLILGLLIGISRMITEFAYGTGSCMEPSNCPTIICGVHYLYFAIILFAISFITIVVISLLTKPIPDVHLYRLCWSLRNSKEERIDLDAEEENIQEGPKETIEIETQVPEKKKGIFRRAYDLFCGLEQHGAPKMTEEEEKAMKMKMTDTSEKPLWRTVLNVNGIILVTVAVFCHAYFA
# [6] = Inhibition of GLUT in HEK293 cells assessed as reduction in 2-deoxyglucose uptake pretreated for 10 mins followed by 2-deoxyglucose addition in presence of choline buffer measured after 1 hr by resazurin dye based fluorescence assay; details: human
# [7] = Inhibition of GLUT in HEK293 cells assessed as reduction in 2-deoxyglucose uptake pretreated for 10 mins followed by 2-deoxyglucose addition in presence of sodium buffer measured after 1 hr by resazurin dye based fluorescence assay; details: human
inhibition (INH) [1],IC50 [3],inhibition [4],inhibition (INH) [5],SMILES,Activity [2],inhibition (INH) [6],inhibition (INH) [7]
Not Active,0.0213 µM,Active,Active,COc1ccc(CCC(=O)c2c(O)cc(O)c([C@@H]3O[C@H](CO)[C@@H](O)[C@H](O)[C@H]3O)c2O)cc1,Non-Toxic,,
,,Active,,"O=C(/C=C/c1ccccc1)c1c(O)cc(O)cc1O [2',4',6-TRIHYDROXYCHALCONE]",,,
Active,16.4 µM,Active,Active,CCCOc1ccc(CCC(=O)c2c(O)cc(O)cc2O)cc1,Non-Toxic,,
Active,18.7 µM,Active,Active,COc1ccc(CCC(=O)c2c(O)cc(O)cc2O)cc1,Non-Toxic,,
Not Active,0.0227 µM,Active,Active,CCCOc1ccc(CCC(=O)c2c(O)cc(O)c([C@@H]3O[C@H](CO)[C@@H](O)[C@H](O)[C@H]3O)c2O)cc1,Non-Toxic,,
Active,16.7 µM,Active,Active,CCOc1ccc(CCC(=O)c2c(O)cc(O)cc2O)cc1,Non-Toxic,,
Active,51.7 µM,Active,Active,"O=C(/C=C/c1ccc(F)cc1)c1c(O)cc(O)cc1O [4-FLUORO-2',4',6'-TRIHYDROXYCHALCONE]",Non-Toxic,,
Not Active,0.0182 µM,Active,Active,Cc1ccc(CCC(=O)c2c(O)cc(O)c([C@@H]3O[C@H](CO)[C@@H](O)[C@H](O)[C@H]3O)c2O)cc1,Non-Toxic,,
Active,22.7 µM,Active,Active,O=C(/C=C/c1ccc(OCc2ccccc2)cc1)c1c(O)cc(O)cc1O,Non-Toxic,,
Active,26.2 µM,Active,Active,C=CCOc1ccc(/C=C/C(=O)c2c(O)cc(O)cc2O)cc1,Non-Toxic,,
Not Active,0.0217 µM,Active,Active,CCOc1ccc(CCC(=O)c2c(O)cc(O)c([C@@H]3O[C@H](CO)[C@@H](O)[C@H](O)[C@H]3O)c2O)cc1,Non-Toxic,,
Active,18 µM,Active,Active,Cc1ccc(CCC(=O)c2c(O)cc(O)cc2O)cc1,Non-Toxic,,
Active,15.8 µM,Active,Active,O=C(CCc1ccc(F)cc1)c1c(O)cc(O)cc1O,Non-Toxic,,
Not Active,0.0091 µM,Active,Active,O=C(CCc1ccc(F)cc1)c1c(O)cc(O)c([C@@H]2O[C@H](CO)[C@@H](O)[C@H](O)[C@H]2O)c1O,Non-Toxic,,
Active,18.3 µM,Active,,O=C(CCc1ccc(O)cc1)c1c(O)cc(O)cc1O [PHLORETIN],Non-Toxic,,
Active,34.1 µM,Active,Active,Cc1ccc(/C=C/C(=O)c2c(O)cc(O)cc2O)cc1,Non-Toxic,,
,,Active,Active,CCOc1ccc(Cc2cc([C@@H]3O[C@H](CO)[C@@H](O)[C@H](O)[C@H]3O)ccc2Cl)cc1 [DAPAGLIFLOZIN],,,
Active,26 µM,Active,Active,CCOc1ccc(/C=C/C(=O)c2c(O)cc(O)cc2O)cc1,Non-Toxic,,
Active,23.5 µM,Active,Active,"O=C(/C=C/c1ccc(Br)cc1)c1c(O)cc(O)cc1O [4-BROMO-2',4',6'-TRIHYDROXYCHALCONE]",Non-Toxic,,
Active,18.2 µM,Active,Active,"COc1ccc(/C=C/C(=O)c2c(O)cc(O)cc2O)cc1 [4-METHOXYL-2',4',6'-TRIHYDROXYCHALCONE]",Non-Toxic,,
,,Active,,O=C(CCc1ccc(O)cc1)c1c(O)cc(O)cc1O[C@@H]1O[C@H](CO)[C@@H](O)[C@H](O)[C@H]1O [PHLORIZIN],Non-Toxic,,
Not Active,0.0119 µM,Active,Active,O=C(CCc1ccc(O)cc1)c1c(O)cc(O)c([C@@H]2O[C@H](CO)[C@@H](O)[C@H](O)[C@H]2O)c1O,Non-Toxic,,
Not Active,0.0198 µM,Active,Active,O=C(CCc1ccccc1)c1c(O)cc(O)c([C@@H]2O[C@H](CO)[C@@H](O)[C@H](O)[C@H]2O)c1O,Non-Toxic,,
Active,14.7 µM,Active,Active,O=C(CCc1ccccc1)c1c(O)cc(O)cc1O,Non-Toxic,,
,,,,C=C1[C@@H](C)[C@H]2[C@H](Cc3ccccc3)NC(=O)[C@]23OC(=O)/C=C/[C@H](O)CCC[C@@H](C)C/C=C/[C@H]3[C@@H]1O [CYTOCHALASIN B],,Active,Active
